In ChEMBL document CHEMBL4118058, “Amino Acid Conjugated Anthraquinones from the Marine-Derived Fungus Penicillium sp. SCSIO sof101” (J Nat Prod, 2017) one finds IC50 and Activity data, which are given here for eleven compounds.

Calls of active or inactive are those of the source. No cut-off for these calls is given here.

The subject of assay [1] is Jurkat. The assay is described as follows: Cytotoxicity against human Jurkat T cells assessed as reduction in cell viability after 72 hrs by alamar blue assay. The assay is classed as cell-based. The essentials:
(§1)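 Cells seeded at 2 × 10^4 cells/well and exposed to compound for 72 h. DMSO was the negative control and doxorubicin the positive control. AlamarBlue (1:10 dilution) was then added for 4 h at 37 °C, and absorbance was read at 590 nm.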
In general terms: The colour change of resazurin is a common sign of viable cells or microbes.

Another assay relates to K562. The assay is described as follows: Cytotoxicity against human K562 cells assessed as reduction in cell viability after 72 hrs by alamar blue assay. The settings on record: K562, 72 h. The assay is classed as cell-based. The procedure, abridged: as §1
The subject of a further assay is HeLa. The assay is described as follows: Cytotoxicity against human HeLa cells assessed as reduction in cell viability after 72 hrs by alamar blue assay. The class given is cell-based. The procedure, abridged:
as §1

The test system of assay [2] is Jurkat. The assay is described as follows: Anti-inflammatory activity in PMA/ionomycin stimulated human Jurkat T cells assessed as reduction in IL-2 secretion at 20 uM preincubated for 20 mins followed by PMA/ionomycin stimulation measured after 12 hrs by ELISA. The class given is functional, cell-based. The essentials: (§2)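 Jurkat T cells seeded at 1 × 10^5 cells/well and pretreated with compound for 20 min, then stimulated with PMA (40 nM) plus ionomycin (1 μM) for 12 h at 37 °C. DMSO was the negative control and FK506 (100 nM) the positive control. IL-2 in 100 μL supernatant was measured by sandwich ELISA with streptavidin detector and TMB substrate, read at 450 nm.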
Background: In an ELISA, binding on a coated surface is turned into a signal by an enzyme label.

Assay [3] has as its system Jurkat. Briefly: Anti-inflammatory activity in PMA/ionomycin stimulated human Jurkat T cells assessed as reduction in IL-2 secretion preincubated for 20 mins followed by PMA/ionomycin stimulation measured after 12 hrs by ELISA. The assay is classed as functional, cell-based. The procedure, abridged: as §2

By IC50 is commonly meant the concentration that gives 50% inhibition. In the case of `CC(C)[C@H](NC(=O)c1cc(O)c2c(c1)C(=O)c1cc(O)c(Cl)c(O)c1C2=O)C(=O)O`, the IC50 with Jurkat [1] is more than 10 µM; in the assay with K562 it was more than 10 µM; in the assay with HeLa, more than 10 µM; with Jurkat [3] it was 5.1 µM. For the same compound, the outcome in the assay on Jurkat [2] was Active.

For `O=C(O)c1cc(O)c2c(c1)C(=O)c1cc(O)cc(O)c1C2=O` [EMODIC ACID], the IC50 in the assay with Jurkat [1], in the assay with K562 and in the assay with HeLa was more than 10 µM throughout. The outcome in the assay on Jurkat [2] was Active.

Take `CCC(C)[C@H](NC(=O)c1cc(O)c2c(c1)C(=O)c1cc(O)cc(O)c1C2=O)C(=O)O` (some centres undefined): the IC50 is more than 10 µM in the assay with Jurkat [1], more than 10 µM with K562, more than 10 µM in the assay with HeLa and 5.4 µM in the assay with Jurkat [3]. In addition, the outcome with Jurkat [2] was Active.

As for `CCC(C)[C@H](NC(=O)c1cc(O)c2c(c1)C(=O)c1cc(O)cc(O)c1C2=O)C(=O)OC` (some centres undefined), the IC50 was more than 10 µM in the assay with Jurkat [1], more than 10 µM with K562, more than 10 µM in the assay on HeLa and 12 µM with Jurkat [3]. The result with Jurkat [2] was Active.

Regarding `COC(=O)[C@@H](NC(=O)c1cc(O)c2c(c1)C(=O)c1cc(O)cc(O)c1C2=O)C(C)C`, the IC50 in the assay on Jurkat [1] is more than 10 µM; in the assay on K562, more than 10 µM; in the assay on HeLa, more than 10 µM; in the assay with Jurkat [3], 4.1 µM. The result in the assay on Jurkat [2] was Active.

For `CCC(C)[C@H](NC(=O)c1cc(O)c2c(c1)C(=O)c1cc(O)c(Cl)c(O)c1C2=O)C(=O)O` (some centres undefined), the IC50 with Jurkat [1], with K562 and in the assay with HeLa was more than 10 µM each time. Moreover, the result with Jurkat [2] was Active.

In the case of `CC(C)[C@H](NC(=O)c1cc(O)c2c(c1)C(=O)c1cc(O)cc(O)c1C2=O)C(=O)O`, the IC50 in the assay on Jurkat [1], with K562 and with HeLa was more than 10 µM each time. In addition, in the assay on Jurkat [2], the outcome was Active.

On to `C=CC[C@@H]1/C=C(\C)C[C@H](C)C[C@H](OC)[C@H]2O[C@@](O)(C(=O)C(=O)N3CCCC[C@H]3C(=O)O[C@H](/C(C)=C/[C@@H]3CC[C@@H](O)[C@H](OC)C3)[C@H](C)[C@@H](O)CC1=O)[C@H](C)C[C@@H]2OC` [TACROLIMUS ANHYDROUS], for which the IC50 in the assay on Jurkat [3] is 5.8 µM.

On to `C[C@H](NC(=O)c1cc(O)c2c(c1)C(=O)c1cc(O)cc(O)c1C2=O)C(=O)O`, for which the IC50 with Jurkat [1], with K562 and with HeLa was more than 10 µM each time. Moreover, in the assay on Jurkat [2], the result was Active.

For the compound `O=C1c2cc(CO)cc(O)c2C(=O)c2c1cc(O)c(Cl)c2O`, the IC50 with Jurkat [1], with K562 and with HeLa was more than 10 µM each time.

As to `CC(C)C[C@H](NC(=O)c1cc(O)c2c(c1)C(=O)c1cc(O)c(Cl)c(O)c1C2=O)C(=O)O`, the IC50 with Jurkat [1], in the assay with K562 and with HeLa was more than 10 µM each time. Also, the result with Jurkat [2] was Active.
